Assay results from ChEMBL document CHEMBL3120055, “HPLC-based activity profiling for GABAA receptor modulators in Adenocarpus cincinnatus” (J Nat Prod, 2014).
Calls of active or inactive are those of the source. No cut-off for these calls is given here.

Experiments:
Rattus norvegicus [1] = species on record: Rattus norvegicus; experiment: Positive allosteric modulation of rat alpha1beta2gamma2S GABAA receptor expressed in Xenopus laevis oocytes assessed as potentiation of GABA-induced chloride current at 300 uM by two-microelectrode voltage clamp electrophysiology; assay type: cell-based
Summary of the method: (§1)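 Rat α1β2γ2s cRNAs (1:1:10) were injected into collagenase-treated Xenopus oocytes, which were kept at 18 °C in ND96 and recorded on days 1–5. Two-electrode clamp was held at −70 mV in bath containing 90 mM NaCl and 5 mM HEPES, pH 7.4. Compound at 0.1–300 μM was co-applied with GABA EC5–10 by fast perfusion, with 1% DMSO final. Enhancement is I(GABA+Comp)/IGABA − 1, given as mean ± SE from four oocytes across three batches.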

Rattus norvegicus [2] = species on record: Rattus norvegicus; experiment: Positive allosteric modulation of rat alpha1beta2gamma2S GABAA receptor expressed in Xenopus laevis oocytes assessed as potentiation of GABA-induced chloride current by two-microelectrode voltage clamp electrophysiology relative to control; assay type: cell-based; summary of the method: as §1
Rattus norvegicus [3] = species on record: Rattus norvegicus; experiment: Positive allosteric modulation of rat alpha1beta2gamma2S GABAA receptor expressed in Xenopus laevis oocytes assessed as potentiation of GABA-induced chloride current at 100 uM by two-microelectrode voltage clamp electrophysiology relative to control; assay type: cell-based
[4] = Positive allosteric modulation of rat alpha1beta2gamma2S GABAA receptor expressed in Xenopus laevis oocytes assessed as potentiation of GABA-induced chloride current by two-microelectrode voltage clamp electrophysiology; assay type: cell-based; summary of the method: as §1
Rattus norvegicus [5] = species on record: Rattus norvegicus; experiment: Agonist activity at rat alpha1beta2gamma2S GABAA receptor expressed in Xenopus laevis oocytes assessed as direct activation of chloride current in absence of GABA at 0.1 to 30 uM by two-microelectrode voltage clamp electrophysiology
Rattus norvegicus [6] = species on record: Rattus norvegicus; experiment: Positive allosteric modulation of rat alpha1beta2gamma2S GABAA receptor expressed in Xenopus laevis oocytes assessed as potentiation of GABA-induced chloride current at 1 uM by two-microelectrode voltage clamp electrophysiology relative to control; assay type: cell-based
Summary of the method: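 Rat α1β2γ2s cRNAs (1:1:10) injected into collagenase-defolliculated oocytes, kept at 18 °C in ND96 with penicillin-streptomycin, and recorded on days 1–5. Test agent applied by fast perfusion with GABA EC5–10 in 1% DMSO final. Enhancement = I(GABA+Comp)/IGABA − 1.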

## CC(C)=CCc1cc2c(cc1O)O[C@H]1c3ccc(O)c(O)c3OC[C@@H]21
Rattus norvegicus [1]
  Activity: inactive
Rattus norvegicus [2]
  Emax: 491%
Rattus norvegicus [3]
  %max: 454%
[4]
  EC50: 18.8 µM
Rattus norvegicus [5]
  Activity: inactive

## Oc1ccc2c(c1)OC[C@H]1c3cc4ccoc4cc3O[C@@H]21
Rattus norvegicus [3]
  %max: 213%

## CC(C)=CCc1c(O)c(CCC(C)(C)O)cc2c1O[C@H](c1ccc(O)cc1)[C@@H](O)C2=O
Rattus norvegicus [3]
  %max: -26%

## CC(C)=CCc1c(O)ccc2c1O[C@H](c1ccc(O)cc1)[C@@H](O)C2=O
Rattus norvegicus [3]
  %max: 272%

## CC(C)=CCc1cc2c(c(CC=C(C)C)c1O)O[C@H](c1ccc(O)cc1)[C@@H](O)C2=O
Rattus norvegicus [3]
  %max: 287%

## CC1(C)C=Cc2cc3c(cc2O1)O[C@H]1c2ccc(O)cc2OC[C@@H]31 [ISONEORAUTENOL]
Rattus norvegicus [1]
  Activity: inactive
Rattus norvegicus [2]
  Emax: 771%
Rattus norvegicus [3]
  %max: 388%
[4]
  EC50: 40.7 µM
Rattus norvegicus [5]
  Activity: inactive

## Oc1ccc2c(c1)OC[C@H]1c3cc4c(cc3O[C@@H]21)OCO4
Rattus norvegicus [3]
  %max: 238%

## CN1C(=O)CN=C(c2ccccc2)c2cc(Cl)ccc21
Rattus norvegicus [6]
  Activity: 231%

## CC(C)=CCc1c(O)ccc2c(=O)c(-c3ccc(O)cc3O)coc12
Rattus norvegicus [2]
  Emax: 553%
Rattus norvegicus [3]
  %max: 560%
[4]
  EC50: 2.8 µM
Rattus norvegicus [5]
  Activity: inactive

## CC(C)=CCc1cc2c(cc1O)OCC(c1ccc(O)cc1O)C2=O (stereo unspecified)
Rattus norvegicus [3]
  %max: 199%

## CO[C@H](Cc1ccccc1)C(=O)c1ccc(O)cc1O
Rattus norvegicus [3]
  %max: 88.8%

## CC(C)(O)CCc1cc2c(cc1O)O[C@H]1c3ccc(O)cc3OC[C@@H]21
Rattus norvegicus [1]
  Activity: inactive
Rattus norvegicus [2]
  Emax: 640%
Rattus norvegicus [3]
  %max: 489%
[4]
  EC50: 8.6 µM
Rattus norvegicus [5]
  Activity: inactive

## CO/C(=C\c1ccccc1)C(=O)c1ccc(O)cc1O
Rattus norvegicus [3]
  %max: 228%

## CC(C)=CCc1c(O)ccc2c(=O)c(-c3ccc(O)cc3)coc12
Rattus norvegicus [3]
  %max: 192%

## O=C1c2ccc(O)cc2O[C@H](c2ccccc2)[C@H]1O
Rattus norvegicus [3]
  %max: 11.7%

## CC(C)=CCc1c(O)ccc2c1OCC(c1ccc(O)cc1O)C2=O (stereo unspecified)
Rattus norvegicus [3]
  %max: 361%
